Hits are enriched below; roughly 1.9% of the tested compounds scored in any of these assays.
NTR1 agonist: NTR1 (human) agonism; P30989; NTR1-U2OS beta-arrestin-GFP spot imaging, agonist mode; activation, % at 20 µM; actives 0.17% (n = 330,000); AID 493036;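 active = activation at or above 40% of the spot to cytoplasm intensity ratio, with at least 20 cells analyzed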;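 also: 0% = DMSO without peptide and 100% = 100 nM NTR1 peptide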
MC4R barr agon: activates human MC4R beta-arrestin recruitment; AID 540308; actives 0.98% (n = 360,000); P32245; U2OS MC4R beta-arrestin complementation, luminescence; percent of melanotan II response, DMSO zero; activation, % at 8.9 µM;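 active = activation above a per-plate cutoff, the mean activation of sample wells on that plate plus 3 SD, cut at about 8% in these data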
TLR9-MyD88 block: inhibitors of human TLR9-MyD88 binding | inhibition, % at 4.98 µM | AID 504734 | actives 0.21% (n = 340,000) | CHO BLA complementation TLR9-MyD88, CCF4 FRET ratio;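 active = inhibition above the mean over all tested compounds plus 3 SD, cut at about 21% in these data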;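 also: 0% = DMSO only wells and 100% = clavulanate BLA inhibitor control wells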
TLR4 MyD88 comp: inhibitors of human TLR4-MyD88 binding; inhibition, % at 8.4 µM; actives 0.18% (n = 200,000); AID 861; HeLa CL3-4 TLR4/MyD88 BLA complementation, FRET ratio; O00206+Q99836; in the data active = inhibition above about 25%;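 also: 0% = vehicle and 100% = reference inhibitor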
Target sequence (O00206 whole entry, looked up): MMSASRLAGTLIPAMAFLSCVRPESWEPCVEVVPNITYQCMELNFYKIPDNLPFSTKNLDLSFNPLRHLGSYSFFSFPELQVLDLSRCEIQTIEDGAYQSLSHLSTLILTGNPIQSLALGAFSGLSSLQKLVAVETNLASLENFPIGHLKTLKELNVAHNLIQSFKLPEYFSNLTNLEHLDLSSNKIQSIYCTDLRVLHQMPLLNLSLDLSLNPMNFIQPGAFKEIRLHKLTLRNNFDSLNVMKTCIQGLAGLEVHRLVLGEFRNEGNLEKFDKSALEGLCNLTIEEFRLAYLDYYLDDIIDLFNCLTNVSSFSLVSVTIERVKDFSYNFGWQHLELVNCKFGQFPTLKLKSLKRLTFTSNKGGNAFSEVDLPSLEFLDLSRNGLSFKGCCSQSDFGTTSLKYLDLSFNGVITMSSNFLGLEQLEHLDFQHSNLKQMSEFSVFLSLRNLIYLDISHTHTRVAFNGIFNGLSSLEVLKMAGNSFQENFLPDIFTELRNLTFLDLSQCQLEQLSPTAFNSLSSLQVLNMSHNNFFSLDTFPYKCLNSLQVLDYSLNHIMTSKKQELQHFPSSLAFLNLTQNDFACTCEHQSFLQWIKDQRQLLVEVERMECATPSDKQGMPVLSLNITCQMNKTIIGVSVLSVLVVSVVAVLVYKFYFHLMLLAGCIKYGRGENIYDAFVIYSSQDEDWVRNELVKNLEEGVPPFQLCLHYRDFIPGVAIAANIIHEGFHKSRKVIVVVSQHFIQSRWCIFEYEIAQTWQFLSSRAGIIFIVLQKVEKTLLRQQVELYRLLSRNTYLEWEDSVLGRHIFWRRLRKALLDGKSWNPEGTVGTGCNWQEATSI
Target sequence (Q99836 whole entry, looked up): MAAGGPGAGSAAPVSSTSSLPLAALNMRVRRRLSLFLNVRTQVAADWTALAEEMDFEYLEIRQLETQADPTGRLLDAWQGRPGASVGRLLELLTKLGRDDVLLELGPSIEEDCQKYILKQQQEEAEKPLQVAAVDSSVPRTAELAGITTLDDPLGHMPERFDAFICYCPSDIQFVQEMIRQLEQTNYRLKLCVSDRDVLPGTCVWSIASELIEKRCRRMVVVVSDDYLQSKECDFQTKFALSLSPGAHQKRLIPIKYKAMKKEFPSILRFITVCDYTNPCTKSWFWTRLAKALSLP
NOD2 RIPK2 PPI: blocks binding of human NOD2 to RIPK2 | CHO BLA complementation NOD2-RIPK2, CCF4 ratio | AID 624267 | actives 0.38% (n = 360,000) | inhibition, % at 4.98 µM | O43353; in the data active = inhibition above about 21%;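 also: 0% = vehicle only and 100% = reference blocker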
MC4R antag cAMP: human MC4R antagonism in cAMP assay; MC4R-expressing cells, MTII-stimulated cAMP, LANCE TR-FRET; actives 0.48% (n = 360,000); inhibition, % at 6.5 µM; P32245; AID 540295;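 active = inhibition above its plate's cutoff, the mean of tested wells on that plate plus 3 SD, cut at about 29% in these data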;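 also: 0% = Melanotan II alone and 100% = Melanotan II plus saturating MCL0020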
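Material – human MC4R-expressing U2OS cells · Repeats – no replicates · Detection – TR-FRET with Eu-cAMP and labeled anti-cAMP, 671 nm · Times – compound 30 min, challenge 1 h, detection 1 h · Compound – single nominal compound dose of 6.5 µM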
NTR1 ag confirm: NTR1 (human) agonism, confirmed; shares compounds with NTR1 agonist; NTR1-U2OS beta-arrestin-GFP translocation imaging; activation, % at 20 µM; actives 38% (n = 480);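 active = mean activation at 20 µM of at least 40%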;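 also: 0% = DMSO without peptide and 100% = 100 nM NTR1 peptide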
* marks the source's active call; other numbers are inactive results; . = no result given.

SMILES	NTR1 agonist	MC4R barr agon	TLR9-MyD88 block	TLR4 MyD88 comp	NOD2 RIPK2 PPI	MC4R antag cAMP	NTR1 ag confirm
CCOc1cc(/C=C2/C(=O)ON=C2C)ccc1OCc1ccccc1	48*	.	.	9	.	.	54*
O=C(Cn1cnc2cc([N+](=O)[O-])ccc2c1=O)Nc1cccc(S(=O)(=O)N2CCCCC2)c1	.	-1	4	.	-4	7	.
O=c1c2ccccc2c(C=Nc2ccc(O)cc2)c(O)n1Cc1ccccc1	40	0	-1	.	-1	-3	5
Oc1cccc(-c2nc3c4c(ncn3n2)-c2ccccc2CC42CCCC2)c1	44*	0	3	8	-2	17	34
Cc1cccc(Nc2nc(N)c([N+](=O)[O-])c(N3CC(C)CC(C)C3)n2)c1 (stereo not drawn)	46*	0	7	-2	-8	27	36
CC(NCC(O)COCCC12CC3CC(CC(C3)C1)C2)c1ccccc1 (stereo not drawn)	46*	6	11	4	14	-1	69*
CC(=O)Nc1ccc(NC(=O)C2CCCN(c3ncccn3)C2)cc1 (stereo not drawn)	9	0	8	-7	0	-2	.
O=C(COC(=O)c1cc(=O)c2ccccc2o1)NC1CCCC1	0	0	0	5	-12	12	.
CCOC(=O)C1Cc2ccccc2C(=O)O1 (stereo not drawn)	-1	0	-2	0	-6	18	.
COc1cccc(C(C[N+](=O)[O-])c2c(C)[nH]n(-c3ccccc3)c2=O)c1 (stereo not drawn)	51*	-3	5	.	7	10	4
C/C(=N\NC(=O)c1ccc(C)cc1C)c1ccc2c(c1)Nc1ccccc1S2	43*	1	3	1	7	13	33
Cc1ccc(OCC(=O)NNc2c3ccccc3nc3ccccc23)cc1	47*	1	-10	-16	-15	-4	20
CCc1ccc(S(=O)(=O)/N=C2\C=C(Nc3ccc(O)cc3)C(=O)c3ccccc32)cc1	45*	1	-8	.	9	-25	21
CCOc1cc(/C=C2/C(=O)ON=C2C)ccc1OCc1ccc(F)cc1	57*	0	-4	18	1	21	64*
Cc1ccnc(Nc2nc(-c3ccc(F)cc3)cs2)c1	49*	1	0	.	-11	-3	3
CCOC(=O)c1ccc(NC(=O)C2CCCN(S(=O)(=O)c3ccc(F)cc3)C2)cc1 (stereo not drawn)	53*	-1	-10	1	5	-4	22
CC(=O)OCCCNc1cc(Sc2ccc(C)cc2)c2nonc2c1[N+](=O)[O-]	67*	-3	-9	2	1	-11	86*
COc1ccc(S(=O)(=O)Oc2ccc3c(c2)O/C(=C\c2cccnc2)C3=O)cc1	43*	0	1	5	10	-3	23
COc1cccc(-c2cnc3c(NC(C)=O)cc(-c4ccncc4)cn23)c1	.	5	.	.	2	7	.
CCCn1c(N)c(C(=O)COC(=O)/C=C/c2ccc(OC(F)F)c(OC)c2)c(=O)[nH]c1=O	11	-1	2	.	2	11	.
CCN(CC)C(=O)c1sc2nc(-c3cccs3)cc(-c3ccc(Cl)cc3)c2c1N	4	-1	18	7	-9	15	.
CCCCCC(=O)Nc1cccc(C2=NOC3(C2)C[C@H](C(N)=O)N(C(=O)COc2ccc(Cl)cc2)C3)c1 (stereo partly drawn)	42*	-1	-1	.	-6	8	5
COc1ccc(C(O)c2nccc3cc(OC)c(OC)cc23)cc1OC (stereo not drawn)	0	0	9	-7	0	3	.
Cc1ccc(C(=O)NC(=S)N2CCN(C)CC2)cc1Br	2	-3	-7	.	7	-5	.
CCOC(=O)C1CCN(C(=O)c2cccc(S(=O)(=O)N3c4ccccc4CC3C)c2)CC1 (stereo not drawn)	0	0	-4	.	2	0	.
SMILES	NTR1 agonist	MC4R barr agon	TLR9-MyD88 block	TLR4 MyD88 comp	NOD2 RIPK2 PPI	MC4R antag cAMP	NTR1 ag confirm
CCC(=O)Oc1ccc(-c2cnc3ccccc3n2)cc1	-1	3	20	5	2	-15	.
COc1ccc(/C=N/NC(=O)c2cc(Br)ccc2O)cc1Cn1cc(Cl)cn1	8	-4	-1	-6	-2	5	.
COc1cccc(-c2cc(-c3cccnc3)nc(N)c2C#N)c1	4	1	5	.	-9	-1	.
O=C1/C(=C/c2cccnc2)Oc2cc(OS(=O)(=O)c3ccccc3)ccc21	42*	1	-9	5	11	10	22
CSc1nc2ccc(NC(=O)CS(=O)(=O)c3ccccc3)cc2s1	.	1	7	.	-5	10	.
N#Cc1c(C(F)(F)F)cc(-c2ccco2)nc1SCc1ccccn1	5	2	16	-6	10	8	.
O=C(O)c1ccc(-c2ccc(/C=C3\NC(=O)N(Cc4ccc(Cl)cc4)C3=O)o2)cc1Cl	2	1	-7	-6	-14	-7	.
O=C(C[C@H]1CC[C@H](NC(=O)Nc2ccccc2F)[C@@H](CO)O1)NCc1ccc(-c2ccccc2)cc1	.	.	.	.	3	.	.
CCOc1ccccc1C(=O)Nc1ccc2nc(N3CCN(c4ncccn4)CC3)cc(C)c2c1	13	.	.	-3	.	.	.
COc1cc([N+](=O)[O-])ccc1NC(=O)Nc1nc2c(s1)CCCC2	43*	0	5	4	7	6	18
COc1ccc(CCNC(=O)c2cc3c(=O)n4cccc(C)c4nc3n(Cc3ccco3)c2=N)cc1OC	42*	-3	11	.	-1	-37	11
C=C(C)COc1ccc(-c2[nH]ncc2-c2ccc(Br)cc2)c(O)c1	41*	4	0	-13	9	-24	9
Nc1c(C(=O)O)sc2nc3c(cc12)CCCC3	-1	-2	.	.	4	-6	.
CC1(C)CC(=O)C(=Cc2cn(-c3ccccc3)nc2-c2ccccc2)C(=O)C1	71*	-1	6	.	0	8	65*
CC1CCC2(CC1)NC(=O)N(CC(=O)NC(C)c1ccc(F)c(F)c1)C2=O (stereo not drawn)	-1	0	-8	.	-8	3	.
COc1cc(/C=C/C(=O)OCC(=O)NCC(=O)Nc2cccc(C)c2C)ccc1OC(F)F	0	0	-8	.	-2	12	.
COCCNc1nc2c(c(=O)n(Cc3cccc(Br)c3)c(=O)n2C)n1C	1	0	4	.	-4	17	.

High-throughput results: PubChem BioAssay, several laboratories
